GASC1 inh – KDM4C (human) demethylase inhibition | Q9H3R0 | 96,000 tested, 0.15% active | inhibition, % at 12.5 µM | GST-KDM4C 2-372, H3K9me3 peptide, LANCE TR-FRET | AID 720574;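 active = mean replicate inhibition above about 25%, with at least 55% of replicates also reaching it, limit read from the data, passing the limit was not always enough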
Target sequence (Q9H3R0 2-372 limits assumed): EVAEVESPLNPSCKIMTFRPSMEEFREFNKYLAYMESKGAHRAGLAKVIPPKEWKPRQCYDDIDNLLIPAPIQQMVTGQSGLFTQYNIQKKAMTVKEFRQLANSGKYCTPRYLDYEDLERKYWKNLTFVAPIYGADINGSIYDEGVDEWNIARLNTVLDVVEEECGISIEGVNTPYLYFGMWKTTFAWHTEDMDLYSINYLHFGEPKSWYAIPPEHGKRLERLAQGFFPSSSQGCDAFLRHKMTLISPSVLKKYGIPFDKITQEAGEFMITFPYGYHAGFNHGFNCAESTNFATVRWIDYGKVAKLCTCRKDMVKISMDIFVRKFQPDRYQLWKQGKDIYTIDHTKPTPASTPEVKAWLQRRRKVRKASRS
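System – N-terminal GST-fused human GASC-1 (KDM4C) fragment, residues 2-372 · Input – enzyme final amount 10 nM · Technique – LANCE TR-FRET, Eu antibody, ULight-streptavidin, EDTA, ex 340 nm, em 618/671 nm · Medium – HEPES buffer, pH 7.5, plus ascorbate · Incubation – enzyme reaction 30 min, then detection 60 min, both room temperature · Reagent – H3K9me3 peptide with Fe(II)/2OG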
IDH1 mut inh – IDH1 R132H (human) inhibition | 70,000 tested, 0.18% active | AID 624101 | O75874 | inhibition, % at 10 µM | IDH1 R132H reductase, diaphorase/resazurin fluorescence, 60 min; in the data active = inhibition above about 34%;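 note: 0% = DMSO and 100% = no enzyme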
An asterisk follows results filed as active; u = inconclusive; x = no result shown; ! = repeats disagree. Shown are actives, neighbours in structure and some others; about 0.19% of the full set was active somewhere.

SMILES | GASC1 inh | IDH1 mut inh
CCn1c(SCC(=O)c2cccc([N+](=O)[O-])c2)nnc1-c1ccc(Cl)cc1Cl | x | 0
C[C@H](CO)N1C[C@H](C)[C@H](CN(C)C(=O)Nc2ccc(F)cc2)Oc2ncc(Br)cc2C1=O | 4 | 34*!
CC(C)CC#Cc1ccc2c(c1)O[C@H](CN(C)C(=O)Cc1ccncc1)[C@@H](C)CN([C@H](C)CO)S2(=O)=O | 1 | 5
COc1cccc(-c2cn(CC[C@@H]3CC[C@H](NC(=O)CC4CC4)[C@@H](CO)O3)nn2)c1 | 55* | 7
N#Cc1ccc(-c2ccc(C3[C@@H]4CN(C(=O)c5ccncc5)C[C@H]3N4)cc2)cc1 (stereo partly drawn) | 39*! | x
O=C(CCCCCC(=O)N/N=C/c1cc(O)ccc1O)NO | x | 69*
COc1c(O)ccc2c1C(=O)c1c(O)cc(C)cc1C2[C@@H]1O[C@H](CO)[C@@H](O)[C@H](O)[C@H]1O (stereo partly drawn) | x | -1
C[C@@H]1CN([C@@H](C)CO)C(=O)c2cc(-c3ccncc3)cnc2O[C@@H]1CN(C)S(=O)(=O)c1ccc(F)cc1 | 2 | 4
Cc1ccc(S(=O)(=O)N[C@@H]2CC[C@@H](CCNC(=O)C3CCCCC3)O[C@@H]2CO)cc1 | 0 | 0
O=C(N/N=C/c1cc(Cl)cc(Cl)c1O)c1ccccc1O | x | 0
COC(=O)COc1cccc(NC(=O)c2ccccc2I)c1 | x | 0
C[C@H]1CN([C@@H](C)CO)C(=O)c2cc(C#Cc3ccncc3)cnc2O[C@@H]1CN(C)Cc1ccncc1 | 1 | 37*
C[C@@H]1CCCCO[C@H](CN(C)C(=O)CCC(F)(F)F)[C@H](C)CN([C@@H](C)CO)C(=O)c2cc(NS(=O)(=O)c3ccccc3)ccc2O1 | -2 | 91*
COc1cccc(-c2cn(CC[C@H]3CC[C@H](NC(=O)CC4CC4)[C@H](CO)O3)nn2)c1 | 0 | 0
CN1c2ccccc2Oc2nnc(N3CCN(c4ccccc4)CC3)cc21 | x | 1
C[C@@H]1CCCCO[C@@H](CN(C)C(=O)CCC(F)(F)F)[C@@H](C)CN([C@H](C)CO)C(=O)c2cc(NS(=O)(=O)c3ccccc3)ccc2O1 | -3 | -2
C[C@@H]1CN([C@H](C)CO)C(=O)c2cc(C#Cc3ccncc3)cnc2O[C@@H]1CN(C)Cc1ccncc1 | 2 | x
Cn1c(CN2CCOCC2)nnc1SCC(=O)Nc1cc(C(F)(F)F)ccc1Cl | x | 0
O=C(CN1CCOCC1)NCC[C@@H]1CC[C@H](NC(=O)c2ccc3c(c2)OCO3)[C@H](CO)O1 | -1 | 0
CC(C)CC#Cc1ccc2c(c1)O[C@H](CN(C)C(=O)Cc1cccnc1)[C@@H](C)CN([C@@H](C)CO)S2(=O)=O | 3 | 54*
CN(C)C(=O)C[C@@H]1C[C@H]2c3cc(NC(=O)C4CCC4)ccc3O[C@H]2[C@H](CO)O1 | 36* | 52*
CC(C)CC#Cc1ccc2c(c1)O[C@@H](CN(C)C(=O)Cc1cccnc1)[C@@H](C)CN([C@@H](C)CO)S2(=O)=O | 0 | 13
CN(C)C(=O)C[C@@H]1C[C@@H]2c3cc(NC(=O)Nc4ccccc4)ccc3O[C@@H]2[C@@H](CO)O1 | 32* | 73*
O=C(CCCCCC(=O)N/N=C/c1ccc(O)cc1O)NO | x | 0
O=S(=O)(N[C@@H]1CCCN(Cc2cccc(OCCO)c2)C1)c1cc(Cl)ccc1Cl | x | 19
SMILES | GASC1 inh | IDH1 mut inh
CCCNC(=O)Nc1ccc2c(c1)OC[C@@H](C)N(C(=O)C1CCC1)C[C@@H](C)[C@@H](OC)CN(C)C2=O | 62* | 85*
CCC(=O)Nc1nonc1-c1nc2ccccc2n1Cc1cc(OC)ccc1C | x | 0
C[C@H](CO)N1C[C@H](C)[C@@H](CN(C)C(=O)c2cccnc2)Oc2cc(C#CC3CC3)ccc2S1(=O)=O | 16 | 42*
Cc1ccc(S(=O)(=O)NCC[C@@H]2CC[C@@H](NC(=O)c3cccc(F)c3)[C@@H](CO)O2)cc1 | 0 | -1
O=C1CC(c2ccccc2)N=C(SCC(=O)Nc2ccc3ccccc3c2)N1 (stereo not drawn) | x | 0
CCCNC(=O)Nc1ccc2c(c1)OC[C@H](C)N(C(=O)C1CCC1)C[C@@H](C)[C@@H](OC)CN(C)C2=O | 0 | 0
C[C@@H]1CN([C@@H](C)CO)S(=O)(=O)c2ccc(C#CC3CCCCC3)cc2O[C@H]1CN(C)C(=O)Cc1ccncc1 | 0 | 66*
CC(C)CC#Cc1ccc2c(c1)O[C@@H](CN(C)C(=O)Cc1ccncc1)[C@@H](C)CN([C@H](C)CO)S2(=O)=O | 3 | 3
C[C@@H]1CN([C@@H](C)CO)C(=O)c2cc(C#Cc3ccccc3)cnc2O[C@H]1CN(C)CC1CCOCC1 | 35* | 25
COC(=O)c1ccc(C(=O)OC)c(NC(=O)c2cnn3cccnc23)c1 | x | 0
COCC(=O)N(C)C[C@H]1Oc2ncc(C#CC(C)(C)O)cc2C(=O)N([C@@H](C)CO)C[C@H]1C | 27* | 2
O=S(=O)(NC1CCN(Cc2ccc(OCCO)cc2)CC1)c1cc(Cl)ccc1Cl | x | 37*
C/C=C/C1=C(Cl)C(=O)[C@@H](O)[C@@]1(O)C(=O)OC | x | 0
C[C@H](CO)N1C[C@H](C)[C@@H](CN(C)Cc2ccccn2)Oc2ncc(C#CC3(O)CCCC3)cc2C1=O | 41* | 2
CC(C)CC#Cc1ccc2c(c1)O[C@H](CN(C)C(=O)Cc1cccnc1)[C@H](C)CN([C@H](C)CO)S2(=O)=O | 2 | 52*
C[C@H]1CN([C@@H](C)CO)C(=O)c2cc(C#Cc3ccccc3)cnc2O[C@@H]1CN(C)CC1CCOCC1 | 1 | -1
CC(C)(C)c1cn2c3ccccc3nc2n1CCCN1CCCCC1 | x | 0
C[C@H](CO)N1C[C@H](C)[C@H](CN(C)C(=O)c2cccnc2)Oc2cc(C#CC3CC3)ccc2S1(=O)=O | 2 | 0
COc1ccccc1C(=O)Nc1ccc2c(c1)OC[C@H](C)NC[C@@H](C)[C@@H](OC)CN(C)C2=O | 68* | u
O=C(Nc1ccc(S(=O)(=O)Nc2ncccn2)cc1)C1CCC1 | x | 0
COCC(=O)N(C)C[C@H]1Oc2ncc(C#CC(C)(C)O)cc2C(=O)N([C@H](C)CO)C[C@H]1C | 0 | 0
O=C(CCCCCC(=O)Nc1ccccc1O)N/N=C\c1cc(O)ccc1O | x | 50*
NC(=O)CSc1nnc(-c2cccnc2)s1 | x | 0
COc1ccc(C2CC(=O)Oc3cc(O)cc(O)c32)cc1 (stereo not drawn) | x | 0
C[C@@H]1CN([C@@H](C)CO)C(=O)c2cc(Br)cnc2O[C@@H]1CN(C)C(=O)Nc1ccc(F)cc1 | -3 | 0
CC(C)NC(=O)N[C@@H]1CC[C@H](CCNC(=O)C2CCC2)O[C@@H]1CO | -2 | 0
O=C(COc1ccc2ccccc2c1)Nc1ccc(O)cc1C(=O)O | x | 0
CO[C@H]1CN(C)C(=O)c2ccc(NS(=O)(=O)c3ccc(Cl)cc3)cc2OC[C@@H](C)NC[C@H]1C | 80* | 93*
CN(C)C(=O)C[C@H]1C[C@@H]2c3cc(NC(=O)C4CCC4)ccc3O[C@@H]2[C@@H](CO)O1 | 3 | 2
O=C(CCCCCCC(=O)Nc1ccccc1O)N/N=C/c1cc(O)ccc1Br | x | 0

Assay outcomes (PubChem BioAssay)
